Source: PubChem
An excerpt weighted towards active compounds, which were near 3.3% of everything screened.
5HT1a ag = human 5-HT1a receptor agonists, primary screen, cell-based, CHO, Ga15 NFAT-bla reporter; 5-hydroxytryptamine receptor 1A (Homo sapiens), P08908; CHO 5-HT1a Ga15 NFAT-bla reporter, FRET ratio; 0% basal, 100% maximal reference agonist; activation, % at 10 µM; hit rate 0.56% among 65,000; AID 567, 2006;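 active = activation above the screen-wide mean activation plus 3 SD, cut at about 19% in these data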;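 also: 0% = DMSO wells and 100% = 5-CT at EC100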
5-HT1A blocker = human 5-HT1a receptor antagonists, primary screen, cell-based, CHO, Ga15 NFAT-bla reporter | 5-hydroxytryptamine receptor 1A (Homo sapiens), P08908 | inhibition, % at 10 µM | CHO 5-HT1a Ga15 NFAT-bla reporter, antagonist mode | hit rate 0.68% among 62,000;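 active = inhibition above the mean of all tested compounds plus 3 SD, cut at about 43% in these data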;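 also: receptor stimulated by 5-CT agonist at 100 nM near EC80; beta-lactamase reporter measured by ratiometric fluorescence of a cleavable substrate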
Jurkat viability = cytotoxicity toward Jurkat T cells, primary screen, cytotoxicity control, cell-based, Jurkat E6.1, 60K MLSMR library; AID 463, 2006; Jurkat E6.1 viability, ATP luminescence, 48 h; inhibition, % at 4 µM; hit rate 1.2% among 56,000;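 active = inhibition above the mean inhibition of all tested compounds plus 3 SD, cut at about 28% in these data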
5HT1E ag = 5-HT1E receptor agonists, primary screen, cell-based, HTS; 5-hydroxytryptamine receptor 1E (Homo sapiens), P28566; CHO 5-HT1E Ga15 NFAT-bla reporter, FRET; 0% DMSO wells, 100% control agonist wells; activation, % at 6 µM; hit rate 0.69% among 65,000; AID 574, 2007;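 active = activation above a set limit, the screen-wide mean activation plus 3 SD, cut at about 8.5% in these data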;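 also: 100% = positive control agonist at 1 µM giving full maximal response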
Target sequence (P28566 whole entry, looked up): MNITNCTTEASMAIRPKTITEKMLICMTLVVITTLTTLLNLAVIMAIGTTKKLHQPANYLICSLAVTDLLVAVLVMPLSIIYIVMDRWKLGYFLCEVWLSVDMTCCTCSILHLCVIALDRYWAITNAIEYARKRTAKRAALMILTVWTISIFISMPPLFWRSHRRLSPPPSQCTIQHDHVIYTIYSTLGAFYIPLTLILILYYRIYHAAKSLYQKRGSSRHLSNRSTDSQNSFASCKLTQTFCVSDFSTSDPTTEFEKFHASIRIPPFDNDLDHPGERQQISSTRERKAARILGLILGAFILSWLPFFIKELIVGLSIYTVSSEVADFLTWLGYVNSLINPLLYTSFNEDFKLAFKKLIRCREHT
HEK293 NFkB inh = inhibitors of PMA/ionomycin-induced NF-kB reporter, primary screen, antigen receptor NF-kB inhibitor project, cell-based, HEK-293 luciferase reporter, luminescence | hit rate 0.21% among 62,000 | AID 465, 2006 | HEK-293 NF-kB luciferase reporter | inhibition, % at 3 µM;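 active = inhibition above the mean of all tested compounds plus 3 SD, cut at about 40% in these data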;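 also: 0% = stimulated DMSO wells and 100% = 10 µM reference inhibitor 5653914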
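Reagent: PMA plus ionomycin mix as NF-kB-activating stimulus. Assay system: NF-kB luciferase reporter HEK-293 cells. Technique: luminescence from luciferase substrate reagent. Incubation: 1 h compound pre-incubation, 16 h PMA/ionomycin at 37 °C. Benchmarks: DMSO only as uninhibited control, 10 µM reference inhibitor as full inhibition. Repeats: tested once.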
5HT1E antag = 5-HT1E receptor antagonists, primary screen, cell-based, HTS. inhibition, % at 6 µM. hit rate 0.99% among 65,000. 5-hydroxytryptamine receptor 1E (Homo sapiens), P28566. CHO 5-HT1E Ga15 NFAT-bla reporter, FRET, antagonist;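 active = inhibition above a set limit, the mean inhibition across every tested compound plus 3 SD, cut at about 29% in these data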;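 also: signal is the 460 over 535 nm emission ratio of beta-lactamase substrate; 0% = agonist plus DMSO wells and 100% = wells without agonist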
The depositor's hits bear a star; . = no result shown.

SMILES | 5HT1a ag | 5-HT1A blocker | Jurkat viability | 5HT1E ag | HEK293 NFkB inh | 5HT1E antag
N[C@@H](Cc1ccc(O)c(I)c1)C(=O)O | 2 | . | . | 0 | . | -6
N#Cc1nc(-c2ccccc2Cl)oc1N1CCOCC1 | 0 | 10 | 10 | -1 | 11 | 11
CC(=O)N1CCN(c2ccccc2NC(=O)COc2ccc(Cl)cc2Cl)CC1 | 2 | 29 | 7 | 0 | -2 | 15
Cn1c(=O)c2c(nc(Sc3n[nH]c(N)n3)n2Cc2ccccc2Cl)n(C)c1=O | -1 | -7 | -9 | 0 | 18 | 0
CCn1c(Cn2nnc(-c3ccccc3)n2)nnc1SCc1ccc(Cl)c(Cl)c1 | 5 | 15 | -7 | -1 | 15 | -9
CC(C)Cn1cc(C(=O)N2CCN(c3ccccn3)CC2)c2c3ccccc3n(C)c2c1=O | 0 | -11 | 2 | 0 | 22 | 3
Cn1c(=O)c2cc(NC(=O)c3ccccc3Cl)c(=O)oc2n(C)c1=O | -4 | 1 | . | 0 | 7 | 2
CCOC(=O)N1CCN(CC(=O)Nc2c(C(=O)OC)[nH]c3ccc(Cl)cc23)CC1 | 0 | 4 | 31* | -1 | 28 | 8
C=CCNc1nc(-c2c(C)nc3sccn23)cs1 | 1 | -17 | 10 | 1 | 9 | -11
N#CCCn1cc(/C=N/O)c(-c2ccc(-c3ccccc3)cc2)n1 | -4 | 17 | 43* | 0 | 15 | 11
O=C(COC(=O)c1ccccc1Oc1ccccc1)NC1CCS(=O)(=O)C1 (stereo not drawn) | 0 | -14 | -7 | 0 | 10 | 4
Cc1ccc(CNC(=O)CSc2nc(N3CCCCC3)nc(N3CCCCC3)n2)cc1 | 6 | 18 | 8 | 0 | 13 | 9
CCCCCCc1ccc(-c2ncc(N)cn2)cc1 | -1 | 9 | 51* | 0 | -31 | 3
COc1cccc(OCCOCCNCCO)c1 | 42* | 0 | -4 | 0 | 16 | 2
CCn1c(CNc2ccc(F)cc2)nnc1SCC(=O)Nc1ccc(OC)cc1OC | 2 | -4 | 0 | 0 | 6 | -3
Cc1nc(SCCO)c2oc3ccccc3c2n1 | 1 | -2 | 0 | 2 | 15 | 18
CCOc1ccc(C2CC(=O)NC3=C2C(=O)CCC3)cc1 (stereo not drawn) | -2 | 2 | 2 | -2 | 8 | 6
O=C(Oc1ccccc1)c1ccc(-n2cnnn2)cc1 | -3 | 2 | 0 | 0 | 9 | -3
COc1ccc2cc(C(=O)NCc3ccco3)c(=O)oc2c1 | 0 | 2 | 0 | 0 | 4 | 3
Cc1cccc2cc(CN(CC3CCCO3)C(c3nnnn3Cc3ccco3)C(C)C)c(=O)[nH]c12 (stereo not drawn) | 3 | 7 | 8 | 1 | 4 | -8
O=C(NCCCN1CCN(c2cccc(Cl)c2)CC1)c1cccc(N2CCCC2=O)c1 | 2 | 89* | . | 2 | 12 | 0
O=C(CCN1C(=O)COc2ccccc21)NCCN1CCOCC1 | -3 | 8 | 4 | -1 | 4 | 0
O=C(c1ccc(F)cc1)C(CN1CCOCC1)c1ccccc1 (stereo not drawn) | 0 | 69* | 80* | 0 | 29 | 51*
Cc1cccc(NC(=O)CSc2ncnc3c2oc2ccccc23)c1 | 1 | 4 | -12 | 1 | 7 | 12
Cc1cccc(Cn2c(NCCO)nc3c2c(=O)n(C)c(=O)n3C)c1 | -1 | 5 | 89* | 1 | 10 | -3
SMILES | 5HT1a ag | 5-HT1A blocker | Jurkat viability | 5HT1E ag | HEK293 NFkB inh | 5HT1E antag
CCCC(=O)Nc1cc(Cl)ccc1N1CCN(C(=O)CC)CC1 | 1 | 18 | -2 | -1 | 13 | 2
Cc1cnn(-c2nc(-c3cccs3)cc(C(F)(F)F)n2)c1 | -4 | 17 | 5 | -1 | 19 | 29*
CC1Cc2ccccc2N1C(=O)c1cc2c(=O)n3ccccc3nc2n1C (stereo not drawn) | 3 | -14 | 28 | 0 | -8 | 39*
CCOC(=O)/N=C(/NC(=O)Nc1ccc(C(=O)OCC)cc1)OC | 1 | -5 | -1 | 9.3* | -8 | 13
c1ccc2c(c1)[nH]c1c(N3CCCC3)ncnc12 | -2 | 4 | 33* | 0 | 23 | 8
N#CC1=C(N)Oc2n[nH]c(-c3ccccc3)c2C1c1cccc(OC(=O)N2CCOCC2)c1 (stereo not drawn) | 0 | 9 | 5 | 11* | 20 | 14
O=C(O)c1cc(Cl)c2ccccc2c1O | 2 | 1 | 9 | 0 | 7 | 10
O=C(Nc1ccc2oc(-c3ccccc3Cl)nc2c1)c1cncc(Br)c1 | 64* | -8 | -4 | 0 | -4 | 2
Cc1cc(C(=O)Nc2sc3c(c2C#N)CCC3)no1 | -1 | 14 | 45* | 1 | -44 | 2
CSc1ccccc1N=CC1=C(O)CC(C)(C)CC1=O | -4 | 74* | 8 | -2 | 7 | 72*
Cc1c(-n2cc(C(=O)c3ccccc3O)cc(C#N)c2=O)c(=O)n(-c2ccccc2)n1C | 325* | -10 | -9 | 0 | 12 | -2
CCC1Oc2ccc(C)cc2N(CC(=O)NCc2cccc(OC)c2)C1=O (stereo not drawn) | -2 | 26 | -1 | 0 | 8 | -5
CCNc1nc(SCc2ccccc2)nc(N2CCOCC2)n1 | 1 | 8 | -2 | 0 | 18 | 36*
Fc1ccc(CSc2ncnc3c2oc2ccccc23)cc1 | 1 | -7 | -2 | 1 | 7 | 0
Cc1sc(NC(=O)c2ccco2)nc1-c1ccc2c(c1)CC(C)N2C(=O)C1CC1 (stereo not drawn) | 1 | 7 | 64* | 0 | 7 | 5
Cc1oc(-c2cccc(Cl)c2)nc1CN1CCCC(C(=O)NCCCN2CCOCC2)C1 (stereo not drawn) | 30* | 16 | 4 | 0 | -13 | 6
O=C1C(=O)N(CCCN2CCOCC2)C(c2ccccn2)/C1=C(\O)c1ccc2c(c1)OCCO2 (stereo not drawn) | -2 | -6 | -2 | 2 | 4 | -6
O=C(CSc1c[nH]c2ccccc12)N1CCOCC1 | 3 | -5 | . | 1 | 18 | 3
Cc1nn(-c2ccccc2)c2sc(C(=O)N3CCOCC3)cc12 | 1 | 8 | -1 | 1 | -2 | 36*
Cc1cc(NCCN2CCOCC2)n2nc(C)c(-c3ccc(Cl)cc3)c2n1 | 3 | -2 | 3 | 1 | 14 | 32*
OC(COc1c(F)cc(Br)cc1F)CN1CCN(c2ccc(F)cc2)CC1 (stereo not drawn) | 9 | 63* | -3 | 2 | 1 | -7
CC(C)(C)n1nc2c(c1NC(=O)c1cccc(C(F)(F)F)c1)CS(=O)C2 (stereo not drawn) | -1 | -11 | 0 | 0 | 4 | -11
